Activity calls are given as the source filed them. The calls are words filed in the database; no cut-off is given here.
Experiments:
Type in all cases: functional
[1] = system: HCT-8; experiment: Cytotoxicity against human HCT8 cells; settings: read-out: ED50 (the source's name)
Method in brief: (§1)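 Sulforhodamine B assay after Rubinstein et al. Cells grown at 37 °C, humidified 5% CO2, in RPMI-1640 with 10% (v/v) FBS and 100 μg/mL kanamycin. Seeding density set per line to give final A562 of 1-2.5. Stocks in DMSO, final DMSO <1% (v/v). Two-day drug exposure, absorbance at 562 nm. ED50 (50% absorbance reduction vs untreated) interpolated from dose-response. Tests in duplicate.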

[2] = system: A549; experiment: Cytotoxicity against human A549 cells; settings: for EC50: read-out: ED50 (the source's name); method in brief: as §1
[3] = system: LNCaP; experiment: Cytotoxicity against human LN-Cap cells; settings: read-out: ED50 (the source's name); method in brief: as §1
[4] = system: 1A9; experiment: Cytotoxicity against human 1A9 cells; settings: for EC50: read-out: ED50 (the source's name); method in brief: as §1
[5] = system: KB; experiment: Cytotoxicity against human KB cells; settings: for EC50: read-out: ED50 (the source's name); method in brief: as §1
[6] = system: ZR-75-1; experiment: Cytotoxicity against human ZR751 cells; settings: for EC50: read-out: ED50 (the source's name); method in brief: as §1
[7] = system: DU-145; experiment: Cytotoxicity against human DU145 cells; settings: read-out: ED50 (the source's name); method in brief: as §1
[8] = system: PC-3; experiment: Cytotoxicity against human PC3 cells; settings: read-out: ED50 (the source's name); method in brief: as §1
[9] = system: KB-VIN; experiment: (§2) Cytotoxicity against human KB-VIN cells; method in brief: as §1
[10] = system: KB; experiment: Cytotoxicity against human KB cells by sulforhodamine B assay; settings: for EC50: read-out: ED50 (the source's name); method in brief: as §1
[11] = (§3) Cytotoxicity against human KB-VIN cells by sulforhodamine B assay; settings: KBVIN, read-out: ED50 (the source's name); method in brief: as §1
[12] = as §2; settings: KBVIN, read-out: ED50 (the source's name); method in brief: as §1
[13] = system: KB-VIN; experiment: as §3; method in brief: as §1

| Compound | EC50 [1] | EC50 [2] | EC50 [3] | EC50 [4] | EC50 [5] | EC50 [6] | EC50 [7] | EC50 [8] | Activity [9] | Activity [2] | Activity [5] | Activity [6] | EC50 [10] | EC50 [11] | EC50 [12] | Activity [10] | Activity [13] | Activity [4] |
| --- | --- | --- | --- | --- | --- | --- | --- | --- | --- | --- | --- | --- | --- | --- | --- | --- | --- | --- |
| COc1cccc(/C=C/C(=O)c2ccccc2)c1OC(=O)[C@@]1(C)CC[C@]2(C)CC[C@]3(C)C(=CC(=O)[C@@H]4[C@@]5(C)CC[C@H](O)C(C)(C)[C@@H]5CC[C@]43C)[C@@H]2C1 | > 14000 nM | > 14000 nM | 14100 nM | 13300 nM | 9900 nM | > 14000 nM | > 14000 nM | 14100 nM | inactive | – | – | – | – | – | – | – | – | – |
| COc1ccc(/C=C/C(=O)c2ccccc2)cc1OC(=O)[C@@]1(C)CC[C@]2(C)CC[C@]3(C)C(=CC(=O)[C@@H]4[C@@]5(C)CC[C@H](O)C(C)(C)[C@@H]5CC[C@]43C)[C@@H]2C1 | > 14000 nM | – | 14100 nM | > 14000 nM | – | – | > 14000 nM | 14100 nM | inactive | inactive | inactive | inactive | – | – | – | – | – | – |
| C[C@H]1[C@H](C)CC[C@]2(C(=O)O)CC[C@]3(C)C(=CC[C@@H]4[C@@]5(C)CC[C@H](O)C(C)(C)[C@@H]5CC[C@]43C)[C@H]12 [URSOLIC ACID] | – | – | – | – | – | – | – | – | – | – | – | – | 8300 nM | 8100 nM | – | – | – | – |
| CCOc1cc(/C=C/C(C)=O)ccc1OC(=O)[C@@]1(C)CC[C@]2(C)CC[C@]3(C)C(=CC(=O)[C@@H]4[C@@]5(C)CC[C@H](O)C(C)(C)[C@@H]5CC[C@]43C)[C@@H]2C1 | 2700 nM | 1700 nM | 1100 nM | 1100 nM | 1800 nM | 5200 nM | 5800 nM | 3300 nM | – | – | – | – | – | – | 1700 nM | – | – | – |
| COc1cc(/C=C/C(C)=O)ccc1OC(=O)[C@@]1(C)CC[C@]2(C)CC[C@]3(C)C(=CC(=O)[C@@H]4[C@@]5(C)CC[C@H](O)C(C)(C)[C@@H]5CC[C@]43C)[C@@H]2C1 | 1700 nM | 2000 nM | 600 nM | 900 nM | 1600 nM | 2800 nM | 3100 nM | 1400 nM | – | – | – | – | 1700 nM | 2800 nM | 2500 nM | – | – | – |
| CCOc1cccc(/C=C/C(C)=O)c1OC(=O)[C@@]1(C)CC[C@]2(C)CC[C@]3(C)C(=CC(=O)[C@@H]4[C@@]5(C)CC[C@H](O)C(C)(C)[C@@H]5CC[C@]43C)[C@@H]2C1 | 4900 nM | 3000 nM | 6800 nM | 1800 nM | 2900 nM | 8800 nM | > 15000 nM | 3500 nM | – | – | – | – | – | – | 13200 nM | – | – | – |
| COc1cc(/C=C/C(C)=O)ccc1OC(=O)[C@]12CCC(C)(C)C[C@H]1C1=CC[C@@H]3[C@@]4(C)CC[C@H](O)C(C)(C)[C@@H]4CC[C@@]3(C)[C@]1(C)CC2 | – | – | – | – | – | – | – | – | – | – | – | – | – | – | – | inactive | inactive | – |
| COc1cc(/C=C/C(=O)c2ccccc2)ccc1OC(=O)[C@@]1(C)CC[C@]2(C)CC[C@]3(C)C(=CC(=O)[C@@H]4[C@@]5(C)CC[C@H](O)C(C)(C)[C@@H]5CC[C@]43C)[C@@H]2C1 | > 14000 nM | > 14000 nM | > 14000 nM | > 14000 nM | – | – | > 14000 nM | > 14000 nM | inactive | – | inactive | inactive | – | – | – | – | – | – |
| COc1ccc(/C=C/C(C)=O)cc1OC(=O)[C@@]1(C)CC[C@]2(C)CC[C@]3(C)C(=CC(=O)[C@@H]4[C@@]5(C)CC[C@H](O)C(C)(C)[C@@H]5CC[C@]43C)[C@@H]2C1 | 2000 nM | 2800 nM | 6500 nM | 1600 nM | 900 nM | 1900 nM | 9900 nM | 2800 nM | – | – | – | – | – | – | 1900 nM | – | – | – |
| COc1cc(/C=C/C(C)=O)ccc1OC(=O)[C@]12CC[C@@H](C)[C@H](C)[C@H]1C1=CC[C@@H]3[C@@]4(C)CC[C@H](O)C(C)(C)[C@@H]4CC[C@@]3(C)[C@]1(C)CC2 | – | – | – | – | – | – | – | – | – | – | – | – | 10500 nM | – | – | – | inactive | – |
| CC1(C)[C@@H](O)CC[C@]2(C)[C@H]3C(=O)C=C4[C@@H]5C[C@@](C)(C(=O)O)CC[C@]5(C)CC[C@@]4(C)[C@]3(C)CC[C@@H]12 [ENOXOLONE] | 19500 nM | – | > 21000 nM | > 21000 nM | > 21000 nM | – | > 21000 nM | > 21000 nM | – | inactive | – | inactive | – | – | > 21000 nM | inactive | inactive | – |
| COc1ccc(/C=C/C(C)=O)c(OC(=O)[C@@]2(C)CC[C@]3(C)CC[C@]4(C)C(=CC(=O)[C@@H]5[C@@]6(C)CC[C@H](O)C(C)(C)[C@@H]6CC[C@]54C)[C@@H]3C2)c1 | 2600 nM | 15500 nM | 1900 nM | 5900 nM | 6200 nM | > 15000 nM | > 15000 nM | 7400 nM | – | – | – | – | – | – | > 15000 nM | – | – | – |
| CC1(C)CC[C@]2(C(=O)O)CC[C@]3(C)C(=CC[C@@H]4[C@@]5(C)CC[C@H](O)C(C)(C)[C@@H]5CC[C@]43C)[C@@H]2C1 | – | – | – | – | – | – | – | – | – | – | – | – | – | – | – | inactive | inactive | – |
| COc1cc(/C=C/C(C)=O)ccc1O [DEHYDROZINGERONE] | > 52000 nM | > 52000 nM | 51000 nM | 33900 nM | – | > 52000 nM | > 52000 nM | > 52000 nM | inactive | – | inactive | – | – | – | – | inactive | inactive | – |
| COc1ccc(/C=C/C(=O)c2ccccc2)c(OC(=O)[C@@]2(C)CC[C@]3(C)CC[C@]4(C)C(=CC(=O)[C@@H]5[C@@]6(C)CC[C@H](O)C(C)(C)[C@@H]6CC[C@]54C)[C@@H]3C2)c1 | > 14000 nM | – | > 14000 nM | – | > 14000 nM | – | 13000 nM | > 14000 nM | – | inactive | – | inactive | – | – | > 14000 nM | – | – | inactive |
| COc1cccc2c1C(=O)c1c(O)c3c(c(O)c1C2=O)C[C@@](O)(C(=O)CO)C[C@@H]3O[C@H]1C[C@H](N)[C@H](O)[C@H](C)O1 [DOXORUBICIN] | 1200 nM | 180 nM | 40 nM | 20 nM | 100 nM | 40 nM | 150 nM | 260 nM | – | – | – | – | – | – | 4970 nM | – | – | – |
| CC(=O)/C=C/c1cccc(F)c1OC(=O)[C@@]1(C)CC[C@]2(C)CC[C@]3(C)C(=CC(=O)[C@@H]4[C@@]5(C)CC[C@H](O)C(C)(C)[C@@H]5CC[C@]43C)[C@@H]2C1 | 2200 nM | 3200 nM | 4400 nM | 1300 nM | 3000 nM | 2700 nM | 2700 nM | 1600 nM | – | – | – | – | – | – | 8700 nM | – | – | – |
| COc1cccc(/C=C/C(C)=O)c1OC(=O)[C@@]1(C)CC[C@]2(C)CC[C@]3(C)C(=CC(=O)[C@@H]4[C@@]5(C)CC[C@H](O)C(C)(C)[C@@H]5CC[C@]43C)[C@@H]2C1 | 1900 nM | 2200 nM | 2800 nM | 800 nM | 800 nM | 3000 nM | 3600 nM | 1100 nM | – | – | – | – | – | – | 2800 nM | – | – | – |
